The values below come from ChEMBL document CHEMBL4038317, “Discovery of a Benzamide Derivative That Protects Pancreatic β-Cells against Endoplasmic Reticulum Stress” (J Med Chem, 2017).

Data set [1] has as its system INS1. The data set can be described thus: Cytoprotective activity in rat INS-1 cells assessed as protection against tunicamycin-induced ER stress-mediated reduction reduction in cell viability up to 10 uM after 3 days by MTT assay. It is filed as functional, cell-based. The procedure, abridged:
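INS-1 cells, 3×10^3 per well, were exposed to tunicamycin 0.1 μg/mL with compound for 72 h. MTT was added for 3 h at 37 °C, then crystal-dissolving solution for 4 h, and absorbance read at 570 nm. Triplicate wells, three independent experiments.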

Data set [2] deals with T1, Eukaryotic translation initiation factor 2-alpha kinase 3 (Rattus norvegicus) (UniProt Q9Z1Z1).
T1 sequence (whole entry): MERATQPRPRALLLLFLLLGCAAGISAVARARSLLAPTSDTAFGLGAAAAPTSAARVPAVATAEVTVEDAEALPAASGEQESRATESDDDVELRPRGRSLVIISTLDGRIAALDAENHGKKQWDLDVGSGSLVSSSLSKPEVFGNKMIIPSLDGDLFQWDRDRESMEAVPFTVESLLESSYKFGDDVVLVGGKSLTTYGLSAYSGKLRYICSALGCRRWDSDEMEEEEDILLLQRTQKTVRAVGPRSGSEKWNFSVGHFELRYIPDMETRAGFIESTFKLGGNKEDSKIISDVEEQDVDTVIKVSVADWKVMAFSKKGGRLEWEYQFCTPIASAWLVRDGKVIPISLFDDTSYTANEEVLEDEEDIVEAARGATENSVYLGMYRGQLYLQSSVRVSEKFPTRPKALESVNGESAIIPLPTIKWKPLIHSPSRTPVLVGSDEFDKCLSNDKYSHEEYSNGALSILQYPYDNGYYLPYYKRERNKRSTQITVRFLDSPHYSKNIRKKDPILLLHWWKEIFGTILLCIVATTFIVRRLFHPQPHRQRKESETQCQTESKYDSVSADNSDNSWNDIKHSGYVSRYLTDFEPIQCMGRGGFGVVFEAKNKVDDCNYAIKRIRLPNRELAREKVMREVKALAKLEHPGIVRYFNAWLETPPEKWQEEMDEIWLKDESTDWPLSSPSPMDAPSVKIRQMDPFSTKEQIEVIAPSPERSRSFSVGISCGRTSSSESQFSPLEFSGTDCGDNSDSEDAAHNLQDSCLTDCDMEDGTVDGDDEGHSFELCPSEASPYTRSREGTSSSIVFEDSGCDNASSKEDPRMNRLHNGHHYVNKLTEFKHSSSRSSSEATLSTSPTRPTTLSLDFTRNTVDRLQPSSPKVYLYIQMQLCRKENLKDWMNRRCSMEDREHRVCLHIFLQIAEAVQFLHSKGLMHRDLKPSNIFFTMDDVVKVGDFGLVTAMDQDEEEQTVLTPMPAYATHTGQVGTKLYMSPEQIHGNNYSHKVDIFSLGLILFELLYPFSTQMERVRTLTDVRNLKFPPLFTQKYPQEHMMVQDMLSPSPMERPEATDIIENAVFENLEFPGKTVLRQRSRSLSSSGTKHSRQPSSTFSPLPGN
Description: Inhibition of tunicamycin ER stress-induced PERK activation in rat INS-1 cells assessed as suppression of tunicamycin-induced increase in ATF4 protein levels up to 10 uM after 8 hrs by Western blot analysis. Type of data set: cell-based. The procedure, abridged:
(§1)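 INS-1 cells were exposed to tunicamycin 0.1 μg/mL with compound or DMSO for 8 h. Lysates were immunoblotted for ATF4 and CHOP (1:1000). Bands were quantified by densitometry and normalized to α-tubulin; 3 independent experiments.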

Data set [3] deals with T1, Eukaryotic translation initiation factor 2-alpha kinase 3 (Rattus norvegicus). The data set can be described thus: Inhibition of tunicamycin ER stress-induced PERK activation in rat INS-1 cells assessed as suppression of tunicamycin-induced increase in CHOP protein levels up to 10 uM after 8 hrs by Western blot analysis. It is filed as cell-based. The procedure, abridged: as §1

For data set [4], the system named is Mus musculus. The data set can be described thus: Antidiabetic activity in STZ-induced diabetic C57BL/6 mouse model assessed as blood glucose level at 5 mg/kg, ip administrated qd with streptozotocin for 5 days followed by compound administration alone for 2 more weeks measured on every third day during 5 hr fasting (reference value: 422 mg/dL). It is filed as functional.

Data set [5] relates to Mus musculus. The data set can be described thus: Antidiabetic activity in STZ-induced diabetic C57BL/6 mouse model assessed as total pancreatic islet beta-cell area at 5 mg/kg, ip administrated qd with streptozotocin for 5 days followed by compound administration alone for 2 more weeks by DAPI-staining based confocal microscopic analysis (reference value: 30.2 +/- 7.9%). Type of data set: functional. The procedure, abridged:
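At the end of treatment in the STZ mouse model, pancreases were formalin-fixed, paraffin-embedded and serially sectioned at 100 μm intervals. Six sections were stained for insulin and glucagon with DAPI counterstain and imaged by confocal microscopy. Insulin-positive cells demarcated islets; total islet area per section and cells per islet were quantified.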

Data set [6] deals with INS1. Description: Protection against tunicamycin ER stress-induced suppression of MafA mRNA expression in rat INS-1 cells up to 1 uM after 24 hrs by qRT-PCR analysis. Type of data set: functional, cell-based. The procedure, abridged:
(§2)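 INS-1 cells were exposed to tunicamycin 0.1 μg/mL with compound or DMSO for 24 h. INS1, INS2, PDX1 and MafA mRNA were measured by qRT-PCR and normalized to cyclophilin A by the comparative Ct method. Triplicate wells, 3 independent experiments.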

The test system of data set [7] is Beta-TC6. The data set can be described thus: Cytoprotective activity in mouse BetaTC6 cells assessed as protection against tunicamycin-induced ER stress-mediated reduction in cell viability after 3 days by CellTiter-Glo assay. Type of data set: functional, cell-based. The procedure, abridged: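 βTC6 cells, 3×10^3 per well, were exposed to tunicamycin 0.3 μg/mL with compound or DMSO for 72 h. Intracellular ATP was read by luminescence and expressed as fold of no-tunicamycin cells. Triplicate wells, three independent experiments.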

Data set [8] has as its system Mus musculus. The data set can be described thus: Antidiabetic activity in STZ-induced diabetic overnight fasted C57BL/6 mouse model assessed as blood glucose level at 5 mg/kg, ip administrated qd with streptozotocin for 5 days followed by compound administration alone for 2 more weeks measured at 15 mins post last dose relative to control. Type of data set: functional, organism-based. The procedure, abridged:
(§3)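 Same STZ/compound i.p. regimen in male C57BL/6 mice, vehicle group as control. Intraperitoneal glucose tolerance test in overnight-fasted mice: glucose 2 g/kg i.p., blood glucose read at set times after the glucose load.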

In data set [9] the test system is Mus musculus. The data set can be described thus: Antidiabetic activity in STZ-induced diabetic C57BL/6 mouse model assessed as decrease in blood glucose level at 5 mg/kg, ip administrated qd with streptozotocin for 5 days followed by compound administration alone for 2 more weeks. Type of data set: functional, organism-based. The following applies: TDE = time-dependent effect.

For a further data set, the species on record is Rattus norvegicus. The data set can be described thus: Inhibition of IRE1alpha activation in rat INS-1 cells assessed as suppression of tunicamycin-induced increase in XBP1 mRNA levels up to 10 uM after 8 hrs by agarose gel electrophoresis method. It is filed as cell-based. The procedure, abridged: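 INS-1 cells were exposed to tunicamycin 0.1 μg/mL with compound or DMSO for 8 h. Total XBP1 mRNA was amplified by RT-PCR, and the spliced and unspliced forms were separated electrophoretically.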

Data set [10] relates to INS1. The data set can be described thus: Protection against tunicamycin ER stress-induced suppression of INS1 mRNA expression in rat INS-1 cells up to 1 uM after 24 hrs by qRT-PCR analysis. Type of data set: functional, cell-based. The procedure, abridged:
as §2

In data set [11] the test system is Mus musculus. The data set can be described thus: Antidiabetic activity in STZ-induced diabetic overnight fasted C57BL/6 mouse model assessed as blood glucose level at 5 mg/kg, ip administrated qd with streptozotocin for 5 days followed by compound administration alone for 2 more weeks measured at 30 mins post last dose relative to control. It is filed as functional, organism-based. The procedure, abridged:
as §3

For data set [12], the system named is Beta-TC6. The data set can be described thus: Cytotoxicity against mouse BetaTC6 cells assessed as reduction in cell viability up to 40 uM after 3 days by CellTiter-Glo assay. It is filed as cell-based. To be noted: beta-tc6, 72 h.

Structures are written as SMILES. Active and inactive are the calls of the source. No cut-off for these calls is given here.

Take `O=C(NCc1ccc(C(F)(F)F)cc1)c1cccc(CN2CCCCC2)c1`: the outcome with INS1 [1], in the data set on INS1 [6], with Mus musculus [8], in the data set with INS1 [10] and in the data set with Mus musculus [11] was Active. Moreover, the inhibition result (in data set [2]; in [3]; in the data set listed under Rattus norvegicus) was “Active” throughout. The Activity is 314 mg/dL in the data set on Mus musculus [4]; 67.4% in the data set with Mus musculus [5]; “Dose-dependent effect” with Beta-TC6 [7]; “Tde” with Mus musculus [9]; “Non-Toxic” in the data set on Beta-TC6 [12].
